The target of assay [1] is T1, 5-hydroxytryptamine receptor 4 (Homo sapiens, UniProt Q13639). Nature of the assay: Agonist activity at human 5HT4 isoform E receptor expressed in rat C6 cells assessed as cAMP accumulation at 10 nM by radio-immunoassay relative to 5HT. In kind it is functional, cell-based. A digest of the protocol:
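C6 glial cells stably transfected with h5-HT4(e)R, grown to confluence, serum-free 4 h, then preincubated 15 min in serum-free medium with 5 mM theophylline and 10 µM pargyline. […] Stopped with ice-cold perchloric acid; cAMP by radioimmunoassay; response normalized to 5-HT maximum.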
For orientation: cAMP levels reflect the balance of adenylyl cyclase and phosphodiesterase activity.

Assay [2] has as its target T1, 5-hydroxytryptamine receptor 4. Kind of assay: Displacement of [3H]GR-113808 from human 5HT4 isoform E receptor expressed in rat C6 cells at 10 nM by liquid scintillation counting. The class given is cell-based.
Assay [3] deals with Mus musculus. Nature of the assay: Increase in sAPPalpha levels in C57BL/6J mouse brain hippocampus at 5 mg/kg, sc after 90 mins by Western blot. The class given is functional, organism-based. Also noted: dose 5 mg/kg. A digest of the protocol: (§1)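 Male C57BL/6j mice, 8 weeks, 23–27 g, 7–9 per group, single subcutaneous dose 5 mg/kg in 0.9% NaCl (saline controls 5 mL/kg). Killed 90 min later. Hippocampus and cortex sonicated in Tris/NaCl with protease inhibitors, spun 100000g 45 min. sAPPα immunoblot, normalized to β-actin densitometry, expressed as % of saline controls. One-way ANOVA with PLSD.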

Assay [4] addresses T1, 5-hydroxytryptamine receptor 4. Kind of assay: Agonist activity at human 5HT4 isoform E receptor expressed in rat C6 cells assessed as cAMP accumulation by radio-immunoassay relative to 5HT. In kind it is functional, cell-based. A digest of the protocol:
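C6 glial cells stably transfected with h5-HT4(e)R, grown to confluence, serum-free 4 h, then preincubated 15 min in serum-free medium with 5 mM theophylline and 10 µM pargyline.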

Assay [5] deals with Mus musculus. Kind of assay: Increase in sAPPalpha levels in C57BL/6J mouse brain cortex at 5 mg/kg, sc after 90 mins by Western blot. The class given is functional, organism-based. Set-up: dose 5 mg/kg. In short, it runs like this: as §1
For orientation: Immunoblotting shows a protein as a band on a membrane.

Assay [6] has as its target T1, 5-hydroxytryptamine receptor 4. Kind of assay: Displacement of [3H]GR-113808 from human 5HT4 isoform E receptor expressed in rat C6 cells by liquid scintillation counting. In kind it is cell-based. (Loss of bound radioactivity is the signal in a displacement assay; it reports binding, not function.)
The nature of assay [7]: Inhibition of amyloid beta (25-35) polymerization assessed as inhibition of fibril formation at 10 uM by UV-visible measurement. In short, it runs like this: (§2)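 Aβ25-35 (100 µM final) with agonist (10 µM final, added in MeOH) in 10 mM phosphate buffer pH 7.2, prepared at 4 °C. UV-visible spectra 190–600 nm at 15 °C read after 6 h; agonist-alone spectra subtracted, Aβ-alone control run in parallel. At least three independent measurements. IC50 obtained by least-squares sigmoidal fit, for agonists at least as active as curcumin.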

A short description of assay [8]: Inhibition of amyloid beta (25-35) polymerization assessed as inhibition of fibril formation by UV-visible measurement. A digest of the protocol:
as §2

Calls of active or inactive are those of the source. The rule behind the calls is not given here.

T1 sequence (Q13639 whole entry, canonical isoform): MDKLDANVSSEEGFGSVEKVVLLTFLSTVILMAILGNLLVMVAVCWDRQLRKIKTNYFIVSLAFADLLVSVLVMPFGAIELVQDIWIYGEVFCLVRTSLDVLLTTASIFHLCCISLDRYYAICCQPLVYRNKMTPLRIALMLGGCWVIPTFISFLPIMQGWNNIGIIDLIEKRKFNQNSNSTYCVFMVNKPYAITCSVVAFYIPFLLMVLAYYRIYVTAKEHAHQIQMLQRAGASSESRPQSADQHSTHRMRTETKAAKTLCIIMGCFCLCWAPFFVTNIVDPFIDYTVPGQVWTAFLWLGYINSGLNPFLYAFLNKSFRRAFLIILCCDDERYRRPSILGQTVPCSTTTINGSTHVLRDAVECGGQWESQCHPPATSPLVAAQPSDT

As to `COc1cc(N)c(Cl)cc1C(=O)OCCN1CCC(NC(=O)c2ccsc2)CC1`, the Emax (commonly the greatest response seen or fitted, relative to the assay's reference) in assay [1] stood at 20%. In assay [2], this compound gave an Activity of 10%.

As to `COc1ccc(OC)c(/C=C/C(=O)NCC2CCN(CCOC(=O)c3cc(Cl)c(N)cc3OC)CC2)c1`, the Activity in assay [2] is 20%.

Turning to `CCCC(=O)NCC1CCN(CCOC(=O)c2cc(Cl)c(N)cc2OC)CC1`, the Emax in assay [1] is < 10%. Besides, in assay [2], the Activity is 20%.

`COc1cc(N)c(Cl)cc1C(=O)OCCN1CCC(NC(=O)CCCNS(=O)(=O)c2ccc(C)cc2)CC1`: in assay [1], the Emax worked out at 10%. In assay [2], the Activity stood at 10%.

With `COc1cc(N)c(Cl)cc1C(=O)OCCN1CCC(CNC(=O)CCc2cccs2)CC1`, in assay [1], the Emax is 30%. For the same compound, the Activity in assay [2] was determined as 30%.

For `COc1cc(N)c(Cl)cc1C(=O)OCCN1CCC(CNC(=O)CCCNS(=O)(=O)c2ccc(-c3ccccc3)cc2)CC1`, the Emax in assay [1] was < 10%. Further, in assay [2], the Activity came out at 10%.

Turning to `COc1cc(N)c(Cl)cc1C(=O)OCCN1CCC(NC(=O)CCCNCCCc2ccc(CCCNCCCC(=O)NC3CCN(CCOC(=O)c4cc(Cl)c(N)cc4OC)CC3)cc2)CC1`, the outcome with Mus musculus [3] and in the assay with Mus musculus [5] was Active. In addition, the 50% effective concentration (EC50) (as a rule, the midpoint of the concentration-response curve) in assay [4] was found to be 9 nM. Moreover, the Emax in assay [1] was > 50%. Moreover, the Ki (commonly a dissociation constant, usually derived from enzyme kinetics or from competition with a known ligand) in assay [6] is 14 nM. The inhibition (in general, the percentage by which the read-out fell short of the control) in assay [7] amounted to 49%. The compound further had an Activity in assay [2] of 10%. Besides, the IC50 (as a rule, the concentration at which inhibition is half-maximal) in assay [8] worked out at 9000 nM.

Regarding `COc1cc(N)c(Cl)cc1C(=O)OCCN1CCCCC1`, the Emax in assay [1] was found to be 45%. Moreover, the Activity in assay [2] is 40%.

With `COc1cc(N)c(Cl)cc1C(=O)OCCN1CCC(NC(=O)CC(C)C)CC1`, the Emax in assay [1] is 10%. For the same compound, the Activity in assay [2] is < 10%.

For `COc1cc(N)c(Cl)cc1C(=O)OCCN1CCC(CNC(=O)c2ccsc2)CC1`, in assay [1], the Emax is 0%. In assay [2], the Activity came to 10%.

On to `COc1cc(N)c(Cl)cc1C(=O)OCCN1CCC(NC(=O)c2ccc(C)nc2O)CC1`, for which, in assay [2], the Activity was < 10%.

As to `COc1cc(N)c(Cl)cc1C(=O)OCCN1CCC(NC(=O)c2ccc([N+](=O)[O-])o2)CC1`, the Activity in assay [2] is < 10%.

As for `COc1cc(N)c(Cl)cc1C(=O)OCCN1CCC(NC(=O)c2cccs2)CC1`, in assay [1], the Emax was < 10%. In assay [2], this compound yielded an Activity of 20%.

Take `COc1cc(N)c(Cl)cc1C(=O)OCCN1CCC(CNC(=O)CC2CCCCC2)CC1`: in assay [1], the Emax is < -10%. For the same compound, the Activity in assay [2] is 20%.

For `COc1cc(N)c(Cl)cc1C(=O)OCCN1CCC(NC(=O)Cc2ccccc2Cl)CC1`, the concentration giving a half-maximal response (EC50) in assay [4] is 18 nM. Besides, the Emax in assay [1] was > 50%. The compound further displayed an inhibition constant (Ki) in assay [6] of 5 nM. The same compound yielded an Activity in assay [2] of 10%.

`COc1cc(N)c(Cl)cc1C(=O)OCCN1CCC(CNC(=O)Cc2ccc([N+](=O)[O-])cc2)CC1`: in assay [1], the Emax is > 50%. In addition, the Activity in assay [2] stood at 40%.

`COc1cc(N)c(Cl)cc1C(=O)OCCN1CCC(CNC(=O)c2cccs2)CC1`: in assay [1], the Emax was < 10%. Besides, in assay [2], the Activity was 20%.

Regarding `COc1cc(N)c(Cl)cc1C(=O)OCCN1CCC(NC(=O)CCCCc2ccccc2)CC1`, the Activity in assay [2] is < 10%.

Turning to `COc1cc(N)c(Cl)cc1C(=O)OCCN1CCC(CNC(=O)c2ccccc2F)CC1`, in assay [1], the Emax came to 0%. The compound further gave an Activity in assay [2] of 20%.

Regarding `COc1cc(N)c(Cl)cc1C(=O)OCCN1CCC(CNC(=O)CCCCc2ccccc2)CC1`, the Emax in assay [1] stood at 10%. For the same compound, in assay [2], the Activity was found to be 10%.

With `COc1cc(N)c(Cl)cc1C(=O)OCCN1CCC(CNC(=O)C(C)C)CC1`, the Emax in assay [1] was 10%. The Activity in assay [2] stood at 20%.

Take `COc1cc(/C=C/C(=O)CC(=O)/C=C/c2ccc(O)c(OC)c2)ccc1O` [CURCUMIN]: the inhibition in assay [7] was found to be 45%. Further, the IC50 in assay [8] came out at 10000 nM.

Turning to `COc1cc(N)c(Cl)cc1C(=O)OCCN1CCC(CNC(=O)CCC2CCCCC2)CC1`, the Emax in assay [1] is > 50%. In assay [2], this compound showed an Activity of 10%.

Consider `COc1cc(N)c(Cl)cc1C(=O)OCCN1CCC(CNC(=O)CSc2ccccc2)CC1`, for which the Emax in assay [1] was < 10%. In assay [2], this compound registered an Activity of 30%.

For the compound `COc1cc(N)c(Cl)cc1C(=O)OCCN1CCC(NC(=O)Cc2ccc(Br)cc2)CC1`, in assay [1], the Emax came out at 10%. In assay [2], this compound showed an Activity of 10%.

As for `COc1cc(N)c(Cl)cc1C(=O)OCCN1CCC(CNC(=O)CCc2ccccc2)CC1`, in assay [1], the Emax was found to be 20%. Further, the Activity in assay [2] amounted to 20%.

Take `COc1cc(N)c(Cl)cc1C(=O)OCCN1CCC(CNC(=O)CC(C)(C)C)CC1`: the Emax in assay [1] was 10%. Also, the Activity in assay [2] is 10%.

Consider `COc1cc(N)c(Cl)cc1C(=O)OCCN1CCC(NC(=O)CCC2CCCCC2)CC1`, for which the Activity in assay [2] came out at 0%.

Turning to `COc1cc(N)c(Cl)cc1C(=O)OCCN1CCC(CNC(=O)CCCNS(=O)(=O)c2ccc(C)cc2)CC1`, the EC50 in assay [4] was determined as 68 nM. Also, in assay [1], the Emax was > 70%. Also, the Ki in assay [6] amounted to 2 nM. For the same compound, in assay [2], the Activity is > 50%.

For `COc1cc(N)c(Cl)cc1C(=O)OCCN1CCC(NC(=O)c2ccccc2F)CC1`, the Emax in assay [1] was 10%. The compound also gave an Activity in assay [2] of 10%.

For the compound `COc1cc(N)c(Cl)cc1C(=O)OCCN1CCC(CNC(=O)Cc2ccc(Br)cc2)CC1`, the Emax in assay [1] is 0%. The same compound showed an Activity in assay [2] of 40%.

As for `COc1cc(N)c(Cl)cc1C(=O)OCCN1CCC(CNC(=O)CC(C)C)CC1`, the Emax in assay [1] was found to be 40%. In assay [2], this compound had an Activity of 20%.

Regarding `COc1cc(N)c(Cl)cc1C(=O)OCCN1CCC(NC(=O)CCCNCCCc2ccccc2)CC1`, in assay [1], the Emax was 50%. In assay [6], this compound had a Ki of 12 nM.

On to `COc1ccc(OC)c(CC(=O)NCC2CCN(CCOC(=O)c3cc(Cl)c(N)cc3OC)CC2)c1`, for which the Emax in assay [1] turned out to be 10%. This compound also yielded an Activity in assay [2] of 40%.

Take `COc1cc(N)c(Cl)cc1C(=O)OCCN1CCC(NC(=O)Cc2ccc([N+](=O)[O-])cc2)CC1`: the Emax in assay [1] amounted to 20%. In assay [2], the Activity amounted to 20%.

Turning to `COc1cc(N)c(Cl)cc1C(=O)OCCN1CCC(CNC(=O)CCCc2ccccc2)CC1`, in assay [1], the Emax was found to be 0%. For the same compound, the Activity in assay [2] amounted to 20%.

Consider `COc1cc(N)c(Cl)cc1C(=O)OCCN1CCC(CNC(=O)c2ccc(C)nc2O)CC1`, for which, in assay [1], the Emax was found to be 10%. This compound yielded an Activity in assay [2] of 10%.

For `COc1cc(N)c(Cl)cc1C(=O)OCCN1CCC(NC(=O)CCc2ccccc2)CC1`, the Emax in assay [1] was < 10%. The Activity in assay [2] was 20%.

Take `COc1cc(N)c(Cl)cc1C(=O)OCCN1CCC(NC(=O)CCc2cccs2)CC1`: in assay [1], the Emax came to 10%. In addition, in assay [2], the Activity is 10%.

Turning to `CCCC(=O)NC1CCN(CCOC(=O)c2cc(Cl)c(N)cc2OC)CC1`, the Activity in assay [2] turned out to be 0%.

In the case of `COc1cc(N)c(Cl)cc1C(=O)OCCN1CCC(CNC(=O)Cc2ccccc2Cl)CC1`, in assay [1], the Emax stood at 20%. For the same compound, the Activity in assay [2] is > 50%.

On to `COc1cc(N)c(Cl)cc1C(=O)OCCN1CCC(NC(=O)CC2CCCCC2)CC1`, for which, in assay [2], the Activity was < 10%.

`COc1cc(N)c(Cl)cc1C(=O)OCCN1CCC(NC(=O)CCCc2ccccc2)CC1`: the Emax in assay [1] stood at 20%. Besides, in assay [2], the Activity came to 20%.

For the compound `COc1cc(N)c(Cl)cc1C(=O)OCCN1CCC(NC(=O)CSc2ccccc2)CC1`, the Emax in assay [1] is < 10%. In assay [2], this compound showed an Activity of 20%.

The values above are taken from ChEMBL document CHEMBL1153823, “Design, synthesis, and biological evaluation of new 5-HT4 receptor agonists: application as amyloid cascade modulators and potential therapeutic utility in Alzheimer's disease” (J Med Chem, 2009).
